# Bioassay records: PubChem BioAssay, Sanford-Burnham Center for Chemical Genomics
# A selection: hits, their analogues and other compounds. The true share with any hit is near 2%.
# LMPTP inh: LMPTP phosphatase inhibitors, primary screen, biochemical, fluorescence intensity, uHTS | Low molecular weight phosphotyrosine protein phosphatase (Homo sapiens), P24666 | AID 651560, 2012 | hit rate 0.22% among 360,000 | recombinant LMPTP-A, OMFP fluorogenic substrate | inhibition, % at 20 µM;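 active means compounds that cut the enzyme signal by at least half of the control window in the single-dose screen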
# Target sequence (P24666 whole entry, looked up): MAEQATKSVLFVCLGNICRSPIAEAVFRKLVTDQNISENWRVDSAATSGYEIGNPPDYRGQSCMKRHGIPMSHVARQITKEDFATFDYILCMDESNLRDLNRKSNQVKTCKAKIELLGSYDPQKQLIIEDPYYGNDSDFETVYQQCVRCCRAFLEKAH
#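 Assay system: LMPTP-A, protein tyrosine phosphatase of low molecular weight / Medium: pH 6.0 Bis-Tris buffer with DTT and Triton X-100 / Schedule: 50 min enzyme reaction at room temperature, protected from light / Measured by: endpoint fluorescence intensity from OMFP dephosphorylation / Read-out basis: % inhibition relative to no-enzyme and uninhibited control wells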
# CSN deneddyl inh: inhibitors of CSN-mediated cullin deneddylation, primary screen, biochemical, fluorescence polarization, uHTS; COP9 signalosome complex subunit 5 (Homo sapiens), Q92905; Purified CSN, SCF-Nedd8-OG deneddylation; inhibition, % at 12.5 µM; hit rate 0.38% among 360,000;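 active means pattern-corrected inhibition above about 35%, with an unprinted fluorescence ratio check between 0.5 and 1.5, limit read from the data, passing the limit was not always enough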
#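 Material: purified human Csn5 enzyme expressed in HEK293T cells / Medium: Tris buffer pH 7.5, NaCl, DTT, Tween-20, trehalose, ovalbumin / Compound dosing: 12.5 µM single point / Schedule: 90 min incubation of compound, enzyme and substrate at room temperature / Signal: fluorescence polarization of the substrate / Control set: no-enzyme wells high, enzyme-with-substrate wells low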
# DNMT1 inh: human DNMT1 methyltransferase inhibitors, primary screen, biochemical, molecular beacon, fluorescence, HinP1I cleavage, uHTS. inhibition (reported as % activation of signal), % at 10 µM. AID 588458, 2011. DNA (cytosine-5)-methyltransferase 1 (Homo sapiens), P26358. hit rate 0.83% among 360,000; in the data active means inhibition above about 50%
# Scp1 inh: Scp-1 phosphatase inhibitors, primary screen, biochemical, colorimetric, uHTS; Carboxy-terminal domain RNA polymerase II polypeptide A small phosphatase 1 (Homo …; Recombinant Scp1, phosphopeptide, malachite green phosphate absorbance; inhibition, % at 20 µM; hit rate 0.88% among 340,000; AID 493091, 2011;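 active means inhibition above about 50% at 20 µM, limit read from the data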
# Target sequence (Q9GZU7 76-261 limits assumed): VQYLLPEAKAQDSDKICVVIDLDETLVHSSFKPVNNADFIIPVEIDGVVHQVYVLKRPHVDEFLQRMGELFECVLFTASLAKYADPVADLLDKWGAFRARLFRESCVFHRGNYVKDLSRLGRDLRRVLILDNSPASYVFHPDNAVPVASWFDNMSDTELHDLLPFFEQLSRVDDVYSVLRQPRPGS
#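 Assay system: SCP-1 catalytic fragment, aa 76-261 | Buffer or medium: Tris acetate buffer pH 5.5 with MgCl2 and Tween-20 | Compound: One concentration, 20 µM, with 1.0% DMSO | Also added: Phospho 17-mer peptide substrate | Signal: Absorbance at 630 nm | Incubation: 45 min enzyme reaction at room temperature | Measure: % inhibition of SCP-1 phosphate liberation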
# STEP block: STEP phosphatase inhibitors, primary screen, biochemical, fluorescence intensity, uHTS; recombinant STEP, OMFP fluorogenic substrate; Tyrosine-protein phosphatase non-receptor type 5 (Homo sapiens), P54829; inhibition, % at 20 µM; hit rate 0.25% among 360,000;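 active means inhibition at 20 µM, scaled per plate between control wells, above about 37%, limit read from the data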
#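 Also added – OMFP at 25 µM · Test system – STEP tyrosine phosphatase · Technique – FITC-channel fluorescence of OMFP product · Schedule – 20 min at room temperature, dark · Evaluation – control-normalized % inhibition with plate pattern correction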
# SUMO1 PPI mod: modulators of SUMO1 protein-protein interactions, primary screen, biochemical, uHTS | inhibition, % at 20 µM | AID 602429, 2012 | Small ubiquitin-related modifier 1 (Homo sapiens), P63165 | hit rate 0.33% among 360,000 | SUMO1 binding to a labelled peptide, TR-FRET, 1 h; in the data active means inhibition above about 37%
# Target sequence (P63165 whole entry, looked up): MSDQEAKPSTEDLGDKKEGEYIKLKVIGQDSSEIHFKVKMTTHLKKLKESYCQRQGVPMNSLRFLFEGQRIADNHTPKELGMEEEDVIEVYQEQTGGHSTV
# STEP conf: STEP phosphatase inhibitor hit confirmation, biochemical, fluorescence intensity, single concentration; shares compounds with STEP block; recombinant STEP, OMFP fluorogenic substrate; inhibition, % at 20 µM; hit rate 32% among 520; AID 623866, 2012; call rule not given here
# Numbers stand for hits; 0 = inactive; - = no result given.
SMILES,LMPTP inh,CSN deneddyl inh,DNMT1 inh,Scp1 inh,STEP block,SUMO1 PPI mod,STEP conf
CCCn1nc(C(=O)NNC(=O)C2CSC3(C)CCC(=O)N23)c2ccccc2c1=O (stereo not drawn),0,0,0,0,0,0,-
NS(=O)(=O)c1ccc(NC(=S)N2CCN(Cc3ccc4c(c3)OCO4)CC2)cc1,0,0,0,0,92,0,0
CC1CCN(C(=O)CN2c3cccc4cccc(c34)S2(=O)=O)CC1,0,0,0,0,0,0,-
COc1ccc(OC)c(C(=O)Cn2c3[n+](c4ccc(C(F)(F)F)cc42)CCCCC3)c1,0,0,0,0,0,0,-
COc1cccc(NC(=O)Cc2cn(C)c3ccccc23)c1,0,0,0,0,50,0,0
NC(=O)c1cccc(-c2coc3c(C(=O)NC4CCCCC4)cccc23)c1,0,0,0,-,0,0,-
O=C(Cc1ccccc1)NN1C(=O)c2ccccc2C1=O,0,0,0,0,0,0,-
CCOC(=O)c1cc(-c2ccc(/C=N\n3cnnc3)o2)ccc1Cl,0,0,0,0,0,0,-
COc1ccc(CNC(=O)C(C)OC(=O)C23CC4CC(CC(O)(C4)C2)C3)cc1 (stereo not drawn),0,0,0,0,97,0,0
COc1cc(Cl)ccc1NC(=S)N(CCCN1CCOCC1)Cc1cn(C)c2ccccc12,0,0,0,0,91,0,49
Cc1ccc(-c2c(C#N)c(N)nc3c2CCCCC3)cc1,0,0,0,0,0,0,-
CC(C)C(=O)N1CCCC1(C)C(=O)Nc1ccc(F)cc1 (stereo not drawn),0,0,0,-,0,0,-
CCOC(=O)[C@]12CCCC=C1N(Cc1ccc(Cl)cc1Cl)C(=O)[C@H](CC(=O)NCc1cccs1)C2,0,0,-,-,-,0,-
Cc1ccc(N=C2NC(=O)/C(=C/c3cccnc3)S2)cc1C,0,0,0,0,45,0,0
CCOc1ccc(C(=O)Nc2nc(C)c(C(=O)OC)s2)cc1,0,0,0,0,79,0,0
CC1(C)CC(=O)c2c(O)cc(O)cc2O1,0,0,0,0,0,0,-
CC(=O)Nc1ccc(N=Cc2c(O)c(C(=O)Nc3ccccc3)cc3ccccc23)cc1,-,-,-,0,-,-,-
COc1ccc(CN(CC(=O)NCCc2ccccc2)C(=O)CCC(=O)Nc2ccccn2)cc1,0,0,0,0,0,0,-
COC(=O)c1c(NC(=O)Cc2ccccc2)sc2c1CC(C)(C)NC2(C)C,0,0,0,0,51,0,0
Cc1cc(NC(=O)CSCC(=O)N(c2ccc(F)cc2)C(C(=O)NC2CCCCC2)c2ccc(O)c(O)c2)no1 (stereo not drawn),0,0,0,0,0,0,-
COc1ccc(OCC(=O)Nc2ccc3oc(-c4ccncc4)nc3c2)cc1,0,0,0,0,49,0,0
COc1ccc(Cl)cc1NC(=S)N(CCCN1CCOCC1)Cc1cn(C)c2ccccc12,0,0,0,0,94,0,48
CNC(=S)Nc1ccccc1-c1ccccc1,0,0,0,0,41,0,0
CCN(C1=NS(=O)(=O)c2ccccc21)N(CC)S(=O)(=O)c1ccc(C)cc1,0,0,0,0,73,0,0
COc1ccccc1Nc1ccc([N+](=O)[O-])cc1N,0,0,0,0,47,0,40
Cc1ccc(S(=O)(=O)NCC(c2ccccc2)N2CCN(c3ccc(F)cc3)CC2)cc1 (stereo not drawn),0,0,0,0,0,0,-
